Laboratory results taken from ChEMBL document CHEMBL4842338, “System-oriented optimization of multi-target 2,6-diaminopurine derivatives: Easily accessible broad-spectrum antivirals active against flaviviruses, influenza virus and SARS-CoV-2” (Eur J Med Chem, 2021).
Active and inactive are the calls of the source. The rule behind the calls is not given here.

What was measured:
Influenza A virus [1] = experiment: Antiviral activity against Influenza A Puerto Rico/8/34/H1N1 infected in human A549 cells assessed as inhibition of viral replication after 24 hrs by hemagglutination assay; type: functional, organism-based; settings: A/Puerto Rico/8/1934(H1N1), A549, 24 h
[2] = target: Fyn (Tyrosine-protein kinase Fyn) (Homo sapiens, UniProt P06241); experiment: Inhibition of human recombinant N terminal His6 tagged full length Fyn assessed as residual activity at 5 uM using […] as a substrate in the presence of NP-40 incubated for 10 mins by scintillation counting analysis relative to control; settings: probe […], read-out: Activity
How it was run: (§1)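 Compounds at fixed 5 μM; 10–50 ng kinase, substrate and NP-40/BSA per supplementary table, 10 μL at 30 °C for 10 min in low-binding tubes. Reactions spotted on filter, dried, scintillation counted. Mean ± SD of two independent experiments.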

[3] = target: Abl (Tyrosine-protein kinase ABL1) (Homo sapiens, UniProt P00519); experiment: Inhibition of human recombinant N terminal His6 tagged Abl (27 to end residue) assessed as residual activity at 5 uM using KKGEAIYAADFA-NH2 as a substrate in the presence of NP-40 incubated for 10 mins by scintillation counting analysis relative to control; settings: probe KKGEAIYAADFA-NH2, read-out: Activity; how it was run: as §1
[4] = Selectivity index, ratio of CC50 for human A549 cells to IC50 for Influenza A Puerto Rico/8/34/H1N1 infected in human A549 cells; type: toxicity, cell-based; settings: read-out: Selectivity Index
How it was run: (§2)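 MDCK or A549 cells (2.5 × 10⁵/well) infected with A/Puerto Rico/8/34 H1N1 for 1 h at 37 °C, then washed. Compound (0.5–20 μM) added in 2% FBS medium for 24 h, with DMSO final ≤0.2%. Virus in supernatants read by hemagglutination. CC₅₀ by MTT (2 × 10⁴ cells/well, same concentrations, 24 h, absorbance 570 nm). SI = CC₅₀/IC₅₀.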

[5] = Inhibition of full length ZIKV NS5-MTase domain using 7MeGpppAC4 as a substrate incubated for 30 mins by filter binding assay; set-up: species or system Zika virus
[6] = Selectivity index, ratio of CC50 for MDCK cells to IC50 for Influenza A Puerto Rico/8/34/H1N1 infected in MDCK cells; type: toxicity, cell-based; settings: dog, read-out: Selectivity Index; how it was run: as §2
CDK9/cyclin T1 = CDK9/cyclin T1 (Homo sapiens, UniProt P50750); experiment: Inhibition of human full length CDK9/ His-tagged cT1 assessed as residual activity at 5 uM using CDKtide as a substrate in the presence of BSA incubated for 10 mins by scintillation counting analysis relative to control; type: protein-complex assay; settings: full length CDK9/His-tagged cyclin T1 complex, probe CDKtide, read-out: Activity; how it was run: as §1
[7] = Inhibition of full length ZIKA virus NS5 RNA dependent RNA polymerase incubated for 10 mins by picogreen staining based fluorescent analysis (Rvb= 1+/-0.2 uM)
[8] = Inhibition of Dengue virus 2 […] RNA dependent RNA polymerase incubated for 10 mins by picogreen staining based fluorescent analysis (Rvb= 0.27+/-0.03 uM); set-up: species or system dengue virus type 2
[9] = Selectivity index, ratio of CC50 for human Huh-7 cells to IC50 for Zika virus H/PF/2013 infected in pre-seeded Huh-7 cells assessed as inhibition of viral replication incubated for 72 hrs by immunodetection based secondary yield reduction assay; type: toxicity, cell-based; settings: read-out: Selectivity Index
MDCK = experiment: Cytotoxicity against MDCK cells assessed as reduction in cell viability measured after 24 hrs by MTT assay; type: cell-based, Canis lupus familiaris; settings: dog, mdck, 24 h
[10] = target: PIK3CA (Phosphatidylinositol 4,5-bisphosphate 3-kinase catalytic subunit alpha isoform) (Homo sapiens, UniProt P42336); experiment: Inhibition of human full length PIK3CA assessed as residual activity at 5 uM using PI:PS (1:3) as a substrate incubated for 10 mins by scintillation counting analysis relative to control; settings: full length PIK3CA enzyme, probe PI:PS (1:3), read-out: Activity
How it was run: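 Radiometric kinase reaction with 10–50 ng enzyme and compound fixed at 5 μM, 10 μL at 30 °C for 10 min. Reactions spotted on filter and counted by scintillation. Residual activity is the mean ± SD of two independent experiments.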

[11] = Selectivity index, ratio of CC50 for human Huh-7 cells to IC50 for West Nile virus lineage 1 (Italy/2009) infected in pre-seeded Huh-7 cells assessed as inhibition of viral replication incubated for 48 hrs by immunodetection based direct yield reduction assay; type: toxicity, cell-based; settings: read-out: Selectivity Index
How it was run: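 Direct yield reduction in Huh7 cells (7000/well), infected with 50 TCID₅₀ of DENV or ZIKV, or 25 TCID₅₀ of WNV. Adsorption 1 h at 37 °C, then virus removed and serial compound dilutions added. Incubated 72 h (DENV, ZIKV) or 48 h (WNV). Viral antigen immunodetected on the monolayer. IC₅₀ by non-linear regression, mean of three experiments. SI = CC₅₀ (Huh7, CellTiter-Glo luminescence)/IC₅₀.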

[12] = Selectivity index, ratio of CC50 for human Huh-7 cells to IC50 for Dengue virus serotype 2 New Guinea C infected in pre-seeded Huh-7 cells assessed as inhibition of viral replication incubated for 72 hrs by immunodetection based secondary yield reduction assay; type: toxicity, cell-based; settings: read-out: Selectivity Index
[13] = Inhibition of DENV NS5-MTase domain using GpppA2'OMe-RNA74 as a substrate incubated for 30 mins by filter binding assay; set-up: species or system dengue virus type 2
How it was run: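 MTase (1 μM) incubated with increasing inhibitor in 40 mM Tris-HCl pH 7.5, 5 mM DTT, 10 μM AdoMet ([3H]-labelled), 0.5 μM GpppA2′OMe-RNA74 substrate, 30 °C for 30 min; stopped in ice-cold 100 μM AdoHcy; DEAE filter binding, scintillation counting.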

[14] = Antioxidant activity assessed as inhibition of ABTS radical scavenging activity at 10 uM to 1 mM measured after 10 mins; type: functional
How it was run: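 ABTS radical solution diluted in ethanol (1:100) to A734 0.70; 3.0 mL mixed with 30 μL sample in DMSO at 10 μM–1 mM; A734 read after exactly 10 min; ascorbic acid reference; % scavenging = (A0−As)/A0×100.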

[15] = Inhibition of full length Dengue virus 2 NS5 RNA dependent RNA polymerase incubated for 10 mins by picogreen staining based fluorescent analysis (Rvb= 0.32+/-0.05 uM); set-up: species or system dengue virus type 2
West Nile virus = experiment: Antiviral activity against West Nile virus lineage 1 (Italy/2009) infected in pre-seeded Huh-7 cells assessed as inhibition of viral replication incubated for 48 hrs by immunodetection based direct yield reduction assay; type: functional, organism-based; settings: West Nile virus, lineage 1 (Italy/2009), Huh-7, 48 h; read-out: IC50
Huh-7 = experiment: Cytotoxicity against human Huh-7 cells assessed as reduction in cell viability by Celltiter-Glo luminescent cell viability assay; type: cell-based; settings: huh-7
How it was run: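 Compound-exposed cells assessed by CellTiter-Glo luminescence versus DMSO control; CC50 from dose-response.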

A549 = experiment: Cytotoxicity against human A549 cells assessed as reduction in cell viability measured after 24 hrs by MTT assay; type: cell-based; settings: a549, 24 h
Zika virus = experiment: Antiviral activity against Zika virus H/PF/2013 infected in pre-seeded Huh-7 cells assessed as inhibition of viral replication incubated for 72 hrs by immunodetection based secondary yield reduction assay; type: functional, organism-based; settings: H/PF/2013, Huh-7, 72 h
dengue virus type 2 = experiment: Antiviral activity against Dengue virus serotype 2 New Guinea C infected in pre-seeded Huh-7 cells assessed as inhibition of viral replication incubated for 72 hrs by immunodetection based secondary yield reduction assay; type: functional, organism-based; settings: Dengue virus, New Guinea C, Huh-7, 72 h; read-out: IC50
Influenza A virus [16] = experiment: Antiviral activity against Influenza A Puerto Rico/8/34/H1N1 infected in MDCK cells assessed as inhibition of viral replication measured in supernatants of infected cells after 24 hrs by hemagglutination assay; type: functional, organism-based; settings: A/Puerto Rico/8/1934(H1N1)
[17] = target: Src (Proto-oncogene tyrosine-protein kinase Src) (Homo sapiens, UniProt P12931); experiment: Inhibition of human recombinant N terminal His6 tagged full length Src assessed as residual activity at 5 uM using KVEKIGEGTYGVVYK as a substrate in the presence of NP-40 incubated for 10 mins by scintillation counting analysis relative to control; settings: probe KVEKIGEGTYGVVYK, read-out: Activity; how it was run: as §1
Src (Proto-oncogene tyrosine-protein kinase Src), sequence (P12931 2-536 limits assumed): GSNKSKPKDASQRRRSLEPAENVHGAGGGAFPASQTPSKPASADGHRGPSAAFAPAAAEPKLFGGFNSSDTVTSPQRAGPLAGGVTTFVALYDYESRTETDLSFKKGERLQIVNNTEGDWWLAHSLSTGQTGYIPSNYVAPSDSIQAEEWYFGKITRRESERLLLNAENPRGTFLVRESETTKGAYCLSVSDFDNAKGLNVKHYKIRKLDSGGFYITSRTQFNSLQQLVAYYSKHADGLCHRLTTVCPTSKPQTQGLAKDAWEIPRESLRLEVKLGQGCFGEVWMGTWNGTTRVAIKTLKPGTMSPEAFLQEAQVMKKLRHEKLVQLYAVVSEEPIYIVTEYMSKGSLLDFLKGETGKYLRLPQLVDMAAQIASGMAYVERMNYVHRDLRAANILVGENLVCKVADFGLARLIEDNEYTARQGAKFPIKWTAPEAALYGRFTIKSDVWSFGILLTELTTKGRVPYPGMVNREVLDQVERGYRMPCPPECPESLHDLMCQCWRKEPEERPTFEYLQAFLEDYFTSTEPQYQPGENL

Fyn (Tyrosine-protein kinase Fyn), sequence (P06241 whole entry): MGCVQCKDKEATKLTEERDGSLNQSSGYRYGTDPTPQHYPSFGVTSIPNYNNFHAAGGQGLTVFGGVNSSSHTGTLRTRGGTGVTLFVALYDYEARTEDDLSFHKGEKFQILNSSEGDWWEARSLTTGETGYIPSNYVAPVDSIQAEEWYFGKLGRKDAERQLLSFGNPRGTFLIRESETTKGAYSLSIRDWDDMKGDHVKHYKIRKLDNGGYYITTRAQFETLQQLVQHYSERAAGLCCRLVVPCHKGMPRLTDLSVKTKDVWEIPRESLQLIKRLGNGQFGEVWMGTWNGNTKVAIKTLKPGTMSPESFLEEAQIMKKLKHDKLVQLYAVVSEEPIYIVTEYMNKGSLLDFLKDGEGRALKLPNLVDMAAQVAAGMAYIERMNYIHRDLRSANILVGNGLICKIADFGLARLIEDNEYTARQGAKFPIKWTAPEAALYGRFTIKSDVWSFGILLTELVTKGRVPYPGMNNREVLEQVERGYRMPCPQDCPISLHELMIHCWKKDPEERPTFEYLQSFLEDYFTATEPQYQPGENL
CDK9/cyclin T1, sequence (O60563 whole entry): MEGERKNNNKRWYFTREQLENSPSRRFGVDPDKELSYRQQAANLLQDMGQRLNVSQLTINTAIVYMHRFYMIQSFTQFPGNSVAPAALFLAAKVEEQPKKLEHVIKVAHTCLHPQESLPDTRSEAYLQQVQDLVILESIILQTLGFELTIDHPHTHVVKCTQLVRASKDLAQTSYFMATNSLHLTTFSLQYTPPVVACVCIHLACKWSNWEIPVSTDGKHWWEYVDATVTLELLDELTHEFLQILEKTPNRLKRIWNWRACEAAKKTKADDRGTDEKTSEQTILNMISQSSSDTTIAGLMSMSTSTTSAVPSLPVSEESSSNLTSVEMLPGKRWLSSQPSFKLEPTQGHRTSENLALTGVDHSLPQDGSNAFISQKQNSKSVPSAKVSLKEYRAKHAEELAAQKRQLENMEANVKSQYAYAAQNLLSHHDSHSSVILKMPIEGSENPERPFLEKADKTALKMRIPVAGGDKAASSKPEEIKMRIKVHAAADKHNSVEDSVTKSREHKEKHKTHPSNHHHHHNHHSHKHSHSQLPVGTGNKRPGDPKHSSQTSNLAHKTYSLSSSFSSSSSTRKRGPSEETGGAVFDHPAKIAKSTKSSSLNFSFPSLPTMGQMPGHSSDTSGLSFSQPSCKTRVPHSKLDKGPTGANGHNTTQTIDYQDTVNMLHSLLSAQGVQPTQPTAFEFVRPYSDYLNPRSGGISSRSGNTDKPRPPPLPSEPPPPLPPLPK
CDK9/cyclin T1, sequence (P50750 whole entry): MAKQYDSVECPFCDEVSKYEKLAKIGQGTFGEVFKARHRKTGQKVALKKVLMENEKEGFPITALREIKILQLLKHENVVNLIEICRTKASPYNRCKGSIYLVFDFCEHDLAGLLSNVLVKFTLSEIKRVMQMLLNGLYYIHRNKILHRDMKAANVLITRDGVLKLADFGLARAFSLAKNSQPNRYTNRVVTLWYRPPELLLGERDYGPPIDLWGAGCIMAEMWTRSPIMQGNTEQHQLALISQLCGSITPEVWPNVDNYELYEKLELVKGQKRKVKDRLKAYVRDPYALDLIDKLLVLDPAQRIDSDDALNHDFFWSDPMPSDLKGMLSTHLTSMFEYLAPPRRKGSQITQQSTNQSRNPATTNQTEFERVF
PIK3CA (Phosphatidylinositol 4,5-bisphosphate 3-kinase catalytic subunit alpha isoform), sequence (P42336 whole entry, canonical isoform): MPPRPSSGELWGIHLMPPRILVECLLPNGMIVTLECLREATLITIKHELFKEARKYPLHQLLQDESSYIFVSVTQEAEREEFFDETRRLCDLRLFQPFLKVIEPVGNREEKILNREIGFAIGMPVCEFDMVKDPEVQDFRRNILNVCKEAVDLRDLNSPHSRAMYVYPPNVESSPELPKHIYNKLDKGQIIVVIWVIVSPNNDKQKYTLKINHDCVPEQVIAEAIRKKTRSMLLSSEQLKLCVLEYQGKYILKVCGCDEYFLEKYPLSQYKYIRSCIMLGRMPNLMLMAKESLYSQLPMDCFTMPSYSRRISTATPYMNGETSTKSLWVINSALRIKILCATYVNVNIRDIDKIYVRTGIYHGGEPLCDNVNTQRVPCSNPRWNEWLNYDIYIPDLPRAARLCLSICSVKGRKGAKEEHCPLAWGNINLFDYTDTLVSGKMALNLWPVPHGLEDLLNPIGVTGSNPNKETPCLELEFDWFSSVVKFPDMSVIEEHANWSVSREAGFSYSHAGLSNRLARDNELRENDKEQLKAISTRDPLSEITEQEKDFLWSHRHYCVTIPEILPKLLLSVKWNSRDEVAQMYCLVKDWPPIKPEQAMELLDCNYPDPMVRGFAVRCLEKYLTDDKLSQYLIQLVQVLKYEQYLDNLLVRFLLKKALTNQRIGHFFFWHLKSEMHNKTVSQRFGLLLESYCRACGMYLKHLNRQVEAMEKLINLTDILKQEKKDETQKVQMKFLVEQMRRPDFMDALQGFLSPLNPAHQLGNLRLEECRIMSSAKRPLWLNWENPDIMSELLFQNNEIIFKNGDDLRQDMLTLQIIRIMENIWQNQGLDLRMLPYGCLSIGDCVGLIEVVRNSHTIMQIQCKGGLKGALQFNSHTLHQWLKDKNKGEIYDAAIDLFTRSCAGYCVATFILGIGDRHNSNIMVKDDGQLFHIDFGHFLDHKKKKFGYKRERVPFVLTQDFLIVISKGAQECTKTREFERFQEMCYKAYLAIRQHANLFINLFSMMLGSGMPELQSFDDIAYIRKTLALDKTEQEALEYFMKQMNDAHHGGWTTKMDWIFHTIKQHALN
Abl (Tyrosine-protein kinase ABL1), sequence (P00519 whole entry): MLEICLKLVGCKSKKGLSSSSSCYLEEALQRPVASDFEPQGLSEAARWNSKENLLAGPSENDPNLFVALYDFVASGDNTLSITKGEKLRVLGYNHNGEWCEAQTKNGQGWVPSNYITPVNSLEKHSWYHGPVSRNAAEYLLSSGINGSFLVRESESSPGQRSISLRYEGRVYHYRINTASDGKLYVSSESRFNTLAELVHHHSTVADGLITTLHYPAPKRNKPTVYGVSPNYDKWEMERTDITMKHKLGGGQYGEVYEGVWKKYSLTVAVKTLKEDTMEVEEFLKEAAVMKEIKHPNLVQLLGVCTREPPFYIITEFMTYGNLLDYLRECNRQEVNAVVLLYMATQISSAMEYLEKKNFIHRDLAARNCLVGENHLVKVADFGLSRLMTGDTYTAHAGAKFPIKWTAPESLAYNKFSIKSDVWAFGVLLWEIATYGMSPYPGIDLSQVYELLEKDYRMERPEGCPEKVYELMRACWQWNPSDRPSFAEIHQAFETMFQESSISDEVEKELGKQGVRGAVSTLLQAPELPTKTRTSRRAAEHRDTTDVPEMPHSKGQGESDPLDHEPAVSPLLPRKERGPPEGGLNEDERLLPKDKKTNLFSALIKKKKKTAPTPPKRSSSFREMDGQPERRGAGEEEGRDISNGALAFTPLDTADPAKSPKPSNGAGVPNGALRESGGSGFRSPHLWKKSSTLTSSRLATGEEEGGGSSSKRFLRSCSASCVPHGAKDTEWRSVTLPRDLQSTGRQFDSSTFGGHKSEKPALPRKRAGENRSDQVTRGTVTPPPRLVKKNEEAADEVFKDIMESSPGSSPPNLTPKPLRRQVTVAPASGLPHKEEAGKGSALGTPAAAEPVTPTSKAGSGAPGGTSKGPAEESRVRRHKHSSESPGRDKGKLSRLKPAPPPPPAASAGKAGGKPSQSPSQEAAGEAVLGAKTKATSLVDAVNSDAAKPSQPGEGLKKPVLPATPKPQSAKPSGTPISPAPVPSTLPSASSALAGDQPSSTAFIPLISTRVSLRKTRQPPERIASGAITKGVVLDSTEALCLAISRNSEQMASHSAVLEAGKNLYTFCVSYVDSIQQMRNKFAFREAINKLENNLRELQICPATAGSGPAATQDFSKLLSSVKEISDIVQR

**Q.** With Fc1cccc(NNc2nc(NCCOc3ccccc3)nc3[nH]cnc23)c1 as the compound, how does the IC50 (Influenza A virus [1]) read?
**A.** Its IC50 is 14.9 µM.

**Q.** What about the activity at 10 min, 5 µM [2] of the same compound?
**A.** Its activity at 10 min, 5 µM is > 98%.

**Q.** What about the activity at 10 min, 5 µM [3] of the same compound?
**A.** The activity at 10 min, 5 µM was 67%.

**Q.** And the selectivity ratio [4]?
**A.** The selectivity ratio was 3.5.

**Q.** And the IC50 [5]?
**A.** Its IC50 is “Not Active”.

**Q.** And the selectivity ratio [6]?
**A.** The selectivity ratio was > 5.3.

**Q.** And the activity at 10 min, 5 µM (CDK9/cyclin T1)?
**A.** The activity at 10 min, 5 µM was 88%.

**Q.** And the IC50 [7]?
**A.** Its IC50 is 105 µM.

**Q.** And the IC50 [8]?
**A.** The IC50 was > 100 µM.

**Q.** What about the selectivity ratio at 72 h [9] of the same compound?
**A.** The selectivity ratio at 72 h was 8.

**Q.** And the CC50 (MDCK)?
**A.** Its CC50 is 136 µM.

**Q.** And the activity at 10 min, 5 µM [10]?
**A.** The activity at 10 min, 5 µM was 77%.

**Q.** What about the selectivity ratio at 48 h [11] of the same compound?
**A.** Its selectivity ratio at 48 h is 18.

**Q.** What about the selectivity ratio at 72 h [12] of the same compound?
**A.** The selectivity ratio at 72 h was 6.

**Q.** What about the IC50 [13] of the same compound?
**A.** Its IC50 is “Not Active”.

**Q.** And the Activity [14]?
**A.** The Activity was “Active”.

**Q.** And the IC50 [15]?
**A.** The IC50 was 153 µM.

**Q.** And the IC50 (West Nile virus)?
**A.** Its IC50 is 1.1 µM.

**Q.** What about the CC50 (Huh-7) of the same compound?
**A.** Its CC50 is 20 µM.

**Q.** What about the CC50 (A549) of the same compound?
**A.** Its CC50 is 52.4 µM.

**Q.** What about the IC50 (Zika virus) of the same compound?
**A.** The IC50 was 2.4 µM.

**Q.** What about the IC50 (dengue virus type 2) of the same compound?
**A.** The IC50 was 3.4 µM.

**Q.** What about the IC50 (Influenza A virus [16]) of the same compound?
**A.** The IC50 was 6.3 µM.

**Q.** And the activity at 10 min, 5 µM [17]?
**A.** The activity at 10 min, 5 µM was 84%.
